Several values for one entry are separate records, joined by “and”; a condition that tells them apart may be missing. Identical values can stand only once.
Key:
[1] = test system: NCI-H322M; experiment: Growth inhibition of human NCI-H322M cells after 48 hrs by sulforhodamine B assay; assay type: functional
How it was run: (§1)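 Panel of 60 human cancer cell lines; for each compound, dose–response curves per cell line measured at a minimum of five concentrations at 10-fold dilutions. Cells exposed continuously to drug for 48 h, and growth was read out by sulforhodamine B staining.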

[2] = test system: HCC 2998; experiment: Growth inhibition of human HCC2998 cells after 48 hrs by sulforhodamine B assay; assay type: functional; details: HCC 2998, 48 h; how it was run: as §1
[3] = test system: Calf thymus DNA; experiment: Binding affinity to calf thymus duplex-form DNA assessed as cleavage of pBR322 after 16 hrs by restriction endonuclease digestion assay in presence of BamHI; assay type: nucleic-acid assay; details: Bos taurus
How it was run: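 pBR322 DNA (500 ng) preincubated with compound (5–30 μM) 16 h at 37 °C, then digested with BamHI (20 U) 1 h at 37 °C. Products run on 1% agarose in Tris–acetate EDTA, 80 V, 2 h. Read-out was ethidium bromide staining under UV, with an undigested and a fully digested control.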

[4] = test system: NCI-H23; experiment: Growth inhibition of human NCI-H23 cells after 48 hrs by sulforhodamine B assay; assay type: functional; details: NCI-H23, 48 h; how it was run: as §1
[5] = test system: 786-0; experiment: Growth inhibition of human 786-0 cells after 48 hrs by sulforhodamine B assay; assay type: functional; details: 786-0, 48 h
How it was run: (§2)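 Dose–response in each cell line over at least five concentrations at 10-fold dilutions, with 48 h continuous exposure and sulforhodamine B read-out.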

[6] = test system: TK-10; experiment: Growth inhibition of human TK10 cells after 48 hrs by sulforhodamine B assay; assay type: functional; details: TK-10, 48 h; how it was run: as §1
[7] = test system: A-375; experiment: Cell cycle arrest in human A375 cells assessed as accumulation at G1 phase at 2 uM after 24 hrs using propidium iodide staining by flow cytometry; assay type: functional
How it was run: (§3)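 A375 cells (5×10^5) grown 24 h, then exposed to compound 24 h (DMSO control). Trypsin–EDTA harvest, fixed in ice-cold 70% ethanol at 4 °C 30 min, RNase A 37 °C 30 min, propidium iodide staining. DNA content measured by flow cytometry on 20,000 events, gated as sub-G1/G0, G1, S and G2/M.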

[8] = test system: UACC-62; experiment: Growth inhibition of human UACC62 cells after 48 hrs by sulforhodamine B assay; assay type: functional; details: UACC-62, 48 h; how it was run: as §1
[9] = test system: CAKI-1; experiment: Growth inhibition of human Caki1 cells after 48 hrs by sulforhodamine B assay; assay type: functional; details: CAKI-1, 48 h; how it was run: as §2
[10] = test system: ACHN; experiment: Growth inhibition of human ACHN cells after 48 hrs by sulforhodamine B assay; assay type: functional; how it was run: as §2
[11] = test system: SNB-75; experiment: Growth inhibition of human SNB75 cells after 48 hrs by sulforhodamine B assay; assay type: functional; details: SNB-75, 48 h; how it was run: as §1
[12] = test system: DU-145; experiment: Growth inhibition of human DU145 cells after 48 hrs by sulforhodamine B assay; assay type: functional; details: DU-145, 48 h; how it was run: as §2
[13] = test system: MCF7; experiment: Growth inhibition of human MCF7 cells after 48 hrs by sulforhodamine B assay; assay type: functional; details: MCF7, 48 h; how it was run: as §1
[14] = test system: HOP-92; experiment: Growth inhibition of human HOP92 cells after 48 hrs by sulforhodamine B assay; assay type: functional; details: HOP-92, 48 h; how it was run: as §1
[15] = test system: T47D; experiment: Growth inhibition of human T47D cells after 48 hrs by sulforhodamine B assay; assay type: functional; how it was run: as §1
[16] = test system: UO-31; experiment: Growth inhibition of human UO31 cells after 48 hrs by sulforhodamine B assay; assay type: functional; details: UO-31, 48 h; how it was run: as §1
[17] = test system: HL-60; experiment: Growth inhibition of human HL-60(TB) cells after 48 hrs by sulforhodamine B assay; assay type: functional; details: HL-60, 48 h; how it was run: as §1
[18] = test system: A-375; experiment: Cell cycle arrest in human A375 cells assessed as accumulation at S phase at 2 uM after 24 hrs using propidium iodide staining by flow cytometry; assay type: functional; how it was run: as §3
[19] = test system: HT-29; experiment: Growth inhibition of human HT-29 cells after 48 hrs by sulforhodamine B assay; assay type: functional; details: HT-29, 48 h; how it was run: as §1
[20] = test system: BT-549; experiment: Growth inhibition of human BT549 cells after 48 hrs by sulforhodamine B assay; assay type: functional; details: BT-549, 48 h; how it was run: as §2
[21] = test system: COLO 205; experiment: Growth inhibition of human COLO205 cells after 48 hrs by sulforhodamine B assay; assay type: functional; details: COLO 205, 48 h; how it was run: as §2
[22] = test system: CCRF-CEM; experiment: Growth inhibition of human CCRF-CEM cells after 48 hrs by sulforhodamine B assay; assay type: functional; how it was run: as §2
[23] = test system: HT-29; experiment: Antitumor activity against human HT-29 cells xenografted in SCID mouse assessed as reduction tumor volume at 15 mg/kg, ip measured on day 5; assay type: functional; details: route intraperitoneal
How it was run: (§4)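 HT29 xenografts in scid mice; dosing ip on days 1, 5 and 9 (q4d), 5 or 10 mg/kg per dose (total 15 or 30 mg/kg); vehicle control group. Tumour volume, body weight and toxicity followed for 35 days. Relative tumour volume = volume on given day / volume on day 1; T/C = mean RTV treated / mean RTV control.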

[24] = test system: HT-29; experiment: Antitumor activity against human HT-29 cells xenografted in SCID mouse assessed as reduction tumor volume at 30 mg/kg, ip measured on day 21; assay type: functional; details: route intraperitoneal; how it was run: as §4
[25] = test system: HT-29; experiment: Antitumor activity against human HT-29 cells xenografted in SCID mouse assessed as reduction tumor volume at 30 mg/kg, ip measured on day 32; assay type: functional; details: route intraperitoneal; how it was run: as §4
[26] = test system: A-375; experiment: Cell cycle arrest in human A375 cells assessed as accumulation at G1 phase at 0.5 uM after 24 hrs using propidium iodide staining by flow cytometry; assay type: functional; how it was run: as §3
[27] = test system: HT-29; experiment: Antitumor activity against human HT-29 cells xenografted in SCID mouse assessed as reduction tumor volume at 30 mg/kg, ip measured on day 25; assay type: functional; details: route intraperitoneal; how it was run: as §4
[28] = test system: HT-29; experiment: Antitumor activity against human HT-29 cells xenografted in SCID mouse assessed as reduction tumor volume at 15 mg/kg, ip measured on day 35; assay type: functional; details: route intraperitoneal; how it was run: as §4
[29] = test system: HT-29; experiment: Antitumor activity against human HT-29 cells xenografted in SCID mouse assessed as reduction tumor volume at 30 mg/kg, ip measured on day 9; assay type: functional; details: route intraperitoneal; how it was run: as §4
[30] = test system: HT-29; experiment: Antitumor activity against human HT-29 cells xenografted in SCID mouse assessed as reduction tumor volume at 30 mg/kg, ip measured on day 35; assay type: functional; details: route intraperitoneal; how it was run: as §4
[31] = test system: Mus musculus; experiment: Toxicity in SCID mouse assessed as mortality at 50 mg/kg, ip; assay type: organism-based; parameters: dose 50 mg/kg, route intraperitoneal; details: in vivo
[32] = test system: HT-29; experiment: Antitumor activity against human HT-29 cells xenografted in SCID mouse assessed as reduction tumor volume at 15 mg/kg, ip measured on day 9; assay type: functional; details: route intraperitoneal; how it was run: as §4
[33] = test system: A-375; experiment: Cell cycle arrest in human A375 cells assessed as accumulation at G0/G1 phase at 0.5 uM after 24 hrs using propidium iodide staining by flow cytometry; assay type: functional; how it was run: as §3
[34] = test system: A-375; experiment: Cell cycle arrest in human A375 cells assessed as accumulation at G0 phase at 0.5 uM after 24 hrs using propidium iodide staining by flow cytometry; assay type: functional; how it was run: as §3
[35] = test system: HT-29; experiment: Antitumor activity against human HT-29 cells xenografted in SCID mouse assessed as reduction tumor volume at 15 mg/kg, ip measured on day 32; assay type: functional; details: route intraperitoneal; how it was run: as §4
[36] = test system: HT-29; experiment: Antitumor activity against human HT-29 cells xenografted in SCID mouse assessed as reduction tumor volume at 30 mg/kg, ip measured on day 14; assay type: functional; details: route intraperitoneal; how it was run: as §4
[37] = test system: A-375; experiment: Cell cycle arrest in human A375 cells assessed as accumulation at S phase at 0.5 uM after 24 hrs using propidium iodide staining by flow cytometry; assay type: functional; how it was run: as §3
[38] = test system: A-375; experiment: Cell cycle arrest in human A375 cells assessed as accumulation at G1 phase at 1 uM after 24 hrs using propidium iodide staining by flow cytometry; assay type: functional; how it was run: as §3

SMILES | GI50 [1] [nM] | GI50 [2] [nM] | Activity [3] | GI50 [5] [nM] | GI50 [6] [nM] | Activity [7] [%] | GI50 [8] [nM] | GI50 [9] [nM] | GI50 [10] [nM] | GI50 [11] [nM] | GI50 [13] [nM] | GI50 [14] [nM] | GI50 [15] [nM] | GI50 [16] [nM] | GI50 [17] [nM] | Activity [18] [%] | GI50 [19] [nM] | GI50 [20] [nM] | GI50 [21] [nM] | GI50 [22] [nM] | further results
COc1cc(-c2nc3ccccc3s2)ccc1OCCCCOc1cc2c(cc1OC)C(=O)N1CCC[C@H]1C=N2 | 2570 | 646 | Dose-dependent effect | 891 | 1510 | 69.69 | 1120 | 575 | 776 | 1230 | 407 | 263 | 257 | 1230 | 513 | 5 | 537 | 282 | 692 | 339 | GI50 [4]: 1480 nM; GI50 [12]: 302 nM
COc1cc(-c2nc3ccccc3s2)ccc1OCCCCCOc1cc2c(cc1OC)C(=O)N1CCC[C@H]1C=N2 | 302 | 126 | Dose-dependent effect | 27.5 | 331 | 67.04 | 81.3 | 117 | 53.7 | 145 | 19.1 | 44.7 | 14.1 | 200 | 33.1 | 3.11 | 40.7 | 21.9 | 60.3 | 21.9 | T/C [23]: 0.65% and 0.62%; T/C [24]: 0.58%; T/C [25]: 0.76%; Activity [26]: 64.95%; T/C [27]: 0.67%; GI50 [4]: 61.7 nM; T/C [28]: 0.82% and 0.14%; T/C [29]: 0.78%; T/C [30]: 0.68%; Activity [31]: Non-toxic; T/C [32]: 0.49%; Activity [33]: 67.08%; Activity [34]: 2.13%; GI50 [12]: 33.9 nM; T/C [35]: 0.76% and 0.16%; T/C [36]: 0.66%; Activity [37]: 64.95%; Activity [38]: 61.56%
COc1cc2c(cc1OCCCCC(=O)Nc1ccc(-c3nc4ccccc4s3)cc1)N=C[C@@H]1CCCN1C2=O | 2820 | 1580 |  | 1550 | 3240 | 73.34 | 1740 | 2190 | 3020 | 1820 | 724 | 1740 | 1950 | 1660 | 1780 | 6.15 | 2140 | 1120 | 1700 | 1200 | 
